# Test system: AR protein level in T98G cells
# Experiment: AR downregulation in T98G cells by Western blotting
# Format: cell-based, human
# Conditions: 100 nM, 12 h
# Summary of the method: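 Cells in 6-well plates treated with test compound or DMSO (T98G screens at 100 or 50 nM for 12 h). Lysed in RIPA with protease inhibitors (10 min on ice), spun at 10,000g for 10 min, protein by BCA. 50 µg resolved on 10% SDS-PAGE, transferred to PVDF, blocked 2 h in 5% milk/TBS-T. Anti-AR or anti-AR-V7 primary overnight at 4 °C, secondary 60 min at RT, chemiluminescence. Band gray values quantified.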
row,SMILES,AR downregulation activity at 100 nM
1,"COc1ccc(OC)c(COc2cc(NC(=O)c3ccc([N+](=O)[O-])cc3)ccc2NS(C)(=O)=O)c1 [Compound 13, N-(3-((2,5-Dimethoxybenzyl)oxy)-4-(methylsulfonamido)phenyl)-4-nitrobenzamide]",significant AR downregulation activity
2,"COc1ccc(OC)c(COc2cc(NC(=O)c3cccc(Br)c3)ccc2NS(C)(=O)=O)c1 [Compound 15, 3-Bromo-N-(3-((2,5-dimethoxybenzyl)oxy)-4-(methylsulfonamido)phenyl)benzamide]",significant AR downregulation activity
3,"COc1ccc(OC)c(COc2cc(NC(=O)c3ccc(SC)cc3)ccc2NS(C)(=O)=O)c1 [Compound 19, N-(3-((2,5-Dimethoxybenzyl)oxy)-4-(methylsulfonamido)phenyl)-4-(methylthio)benzamide]",significant AR downregulation activity
4,"COc1ccc(OC)c(COc2cc(NC(=O)c3ccc(OC(F)(F)F)cc3)ccc2NS(C)(=O)=O)c1 [Compound 33, N-(3-((2,5-Dimethoxybenzyl)oxy)-4-(methylsulfonamido)phenyl)-4-(trifluoromethoxy)benzamide]",significant AR downregulation activity
5,"COc1ccc(OC)c(COc2cc(NC(=O)c3ccccc3C)ccc2NS(C)(=O)=O)c1 [Compound 34, N-(3-((2,5-Dimethoxybenzyl)oxy)-4-(methylsulfonamido)phenyl)-2-methylbenzamide]",significant AR downregulation activity
6,"COc1ccc(OC)c(COc2cc(NC(=O)c3cccs3)ccc2NS(C)(=O)=O)c1 [Compound 35, N-(3-((2,5-Dimethoxybenzyl)oxy)-4-(methylsulfonamido)phenyl)thiophene-2-carboxamide]",significant AR downregulation activity
7,"COc1ccc(OC)c(COc2cc(NC(=O)c3ccno3)ccc2NS(C)(=O)=O)c1 [Compound 36, N-(3-((2,5-Dimethoxybenzyl)oxy)-4-(methylsulfonamido)phenyl)isoxazole-5-carboxamide]",significant AR downregulation activity

# Test system: AR-overexpressed GBM cell lines U87 and T98G
# Experiment: not given
# Format: cell-based, human
# Conditions: summary of Table 1
# Summary of the method: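 MTT assay in T98G and U87 cells kept in RPMI1640 or DMEM with 10% FBS and penicillin/streptomycin at 37 °C, 5% CO2. MTT 1 mg/mL for 2 h at 37 °C, formazan dissolved in DMSO, A570 read. Eight replicates; IC50 by nonlinear regression.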
row,SMILES,activity in GBM cell growth inhibition (SAR wording)
1,"CCCCCC(=O)Nc1ccc(NS(C)(=O)=O)c(OCc2cc(OC)ccc2OC)c1 [Compound 30, N-(3-((2,5-Dimethoxybenzyl)oxy)-4-(methylsulfonamido)phenyl)hexanamide]",lower activity
2,"COc1ccc(OC)c(COc2cc(NC(=O)c3cccs3)ccc2NS(C)(=O)=O)c1 [Compound 35, N-(3-((2,5-Dimethoxybenzyl)oxy)-4-(methylsulfonamido)phenyl)thiophene-2-carboxamide]",lower activity
3,"COc1ccc(OC)c(COc2cc(NC(=O)c3ccno3)ccc2NS(C)(=O)=O)c1 [Compound 36, N-(3-((2,5-Dimethoxybenzyl)oxy)-4-(methylsulfonamido)phenyl)isoxazole-5-carboxamide]",lower activity
4,"COc1ccc(OC)c(COc2cc(NC(=O)COCC(=O)Nc3ccc(NS(C)(=O)=O)c(OCc4cc(OC)ccc4OC)c3)ccc2NS(C)(=O)=O)c1 [Compound 38, 2,2′-Oxybis(N-(3-((2,5-dimethoxybenzyl)oxy)-4-(methylsulfonamido)phenyl)acetamide)]",poor activity
5,"COc1ccc(OC)c(COc2cc(NC(=O)OCCOC(=O)Nc3ccc(NS(C)(=O)=O)c(OCc4cc(OC)ccc4OC)c3)ccc2NS(C)(=O)=O)c1 [Compound 39, Ethane-1,2-diylbis((3-((2,5-dimethoxybenzyl)oxy)-4-(methylsulfonamido)phenyl)carbamate)]",poor activity
6,"COc1ccc(OC)c(COc2cc(NC(=O)OCCOCCOCCOC(=O)Nc3ccc(NS(C)(=O)=O)c(OCc4cc(OC)ccc4OC)c3)ccc2NS(C)(=O)=O)c1 [Compound 40, (Ethane-1,2-diylbis(oxy))bis(ethane-2,1-diyl)bis((3-((2,5-dimethoxybenzyl)oxy)-4-(methylsulfonamido)phenyl)carbamate)]",poor activity
7,"COc1ccc(OC)c(COc2cc(NC(=O)c3ccc(NC(=O)COCC(=O)Nc4ccc(C(=O)Nc5ccc(NS(C)(=O)=O)c(OCc6cc(OC)ccc6OC)c5)cc4)cc3)ccc2NS(C)(=O)=O)c1 [Compound 42, 4,4′-((2,2′-Oxybis(acetyl))bis(azanediyl))bis(N-(3-((2,5-dimethoxybenzyl)oxy)-4-(methylsulfonamido)phenyl)benzamide)]",poor activity
